ChEMBL document CHEMBL1177710, “Structure-based drug design and optimization of mannoside bacterial FimH antagonists” (J Med Chem, 2010)
One block for each compound: values may come before it.

Experiments:
[1] = Displacement of 5(6)-FAM-mannoside from Escherichia coli FimH by fluorescence polarization assay
Escherichia coli [2] = experiment: Inhibition of Escherichia coli FimH-mediated hemagglutinination of guinea pig red blood cells assessed as drug level required for > 90% inhibition of hemagglutinination
Escherichia coli [3] = experiment: Selectivity ratio of inhibition of Escherichia coli FimH-mediated hemagglutinination of guinea pig red blood cells to EC50 for Escherichia coli FimH
[4] = Binding affinity to Escherichia coli FimH by surface plasmon resonance assay
[5] = Binding affinity to Escherichia coli FimH by fluorescence polarization assay
In short: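 Competitive fluorescence polarization/anisotropy assay. Compounds from 10 mM DMSO stocks were 2-fold serially diluted to 11 final concentrations of 0–10 μM, in duplicate plates. Mix: 200 nM FimH, 20 nM 5(6)-FAM-labelled mannoside tracer, 50 mM Tris, 100 mM NaCl, 1 mM EDTA, 5 μg BSA, 5 mM BME. Anisotropy was averaged over 100 readings/well and fitted to a one-site competition curve, with a mannoside positive control.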

Escherichia coli [6] = experiment: Ratio of alpha-D-heptylmannoside to compound inhibitory activity against Escherichia coli FimH-mediated hemagglutinination of guinea pig red blood cells

Structure (SMILES): CNC(=O)c1cc(C(=O)NC)cc(-c2ccc(O[C@H]3O[C@H](CO)[C@@H](O)[C@H](O)[C@@H]3O)cc2)c1
EC50 [1]: 0.087 µM
Activity (Escherichia coli [2]): 0.37 µM
Selectivity ratio (Escherichia coli [3]): 4

Structure (SMILES): OC[C@H]1O[C@H](Oc2ccccc2Cl)[C@@H](O)[C@@H](O)[C@@H]1O
Activity (Escherichia coli [2]): 4 µM

Structure (SMILES): COC(=O)c1ccc(-c2ccc(O[C@H]3O[C@H](CO)[C@@H](O)[C@H](O)[C@@H]3O)cc2)cc1
EC50 [1]: 0.059 µM
Activity (Escherichia coli [2]): 4 µM

Structure (SMILES): CCCCO[C@H]1O[C@H](CO)[C@@H](O)[C@H](O)[C@@H]1O [BUTYLALPHAMAN]
EC50 [1]: 0.245 µM
Activity (Escherichia coli [2]): 125 µM
Kd [4]: 0.151 µM

Structure (SMILES): CS(=O)(=O)Nc1cccc(-c2ccc(O[C@H]3O[C@H](CO)[C@@H](O)[C@H](O)[C@@H]3O)cc2)c1
EC50 [1]: 0.097 µM
Activity (Escherichia coli [2]): 2 µM

Structure (SMILES): OC[C@H]1O[C@H](Oc2ccc(-c3ccccc3O)cc2)[C@@H](O)[C@@H](O)[C@@H]1O
Activity (Escherichia coli [2]): 8 µM

Structure (SMILES): COC(=O)c1cc(C(=O)OC)cc(-c2ccc(O[C@H]3O[C@H](CO)[C@@H](O)[C@H](O)[C@@H]3O)cc2)c1
EC50 [1]: 0.077 µM
Activity (Escherichia coli [2]): 0.15 µM
Selectivity ratio (Escherichia coli [3]): 2

Activity (Escherichia coli [2]): 8 µM
Structure (SMILES): O=C1Cc2cc(O[C@H]3O[C@H](CO)[C@@H](O)[C@H](O)[C@@H]3O)ccc2O1

Activity (Escherichia coli [2]): 8 µM
Structure (SMILES): O=C(c1ccccc1)c1cccc(O[C@H]2O[C@H](CO)[C@@H](O)[C@H](O)[C@@H]2O)c1

Structure (SMILES): N#Cc1ccccc1-c1ccc(O[C@H]2O[C@H](CO)[C@@H](O)[C@H](O)[C@@H]2O)cc1
Activity (Escherichia coli [2]): 2 µM

Structure (SMILES): N#Cc1cccc(-c2ccc(O[C@H]3O[C@H](CO)[C@@H](O)[C@H](O)[C@@H]3O)cc2)c1
Activity (Escherichia coli [2]): 1 µM

Structure (SMILES): O=C(O)c1cccc(-c2ccc(O[C@H]3O[C@H](CO)[C@@H](O)[C@H](O)[C@@H]3O)cc2)c1
EC50 [1]: 0.099 µM
Activity (Escherichia coli [2]): 4 µM

Activity (Escherichia coli [2]): 2 µM
Structure (SMILES): OC[C@H]1O[C@H](Oc2ccc(-c3ccncc3)cc2)[C@@H](O)[C@@H](O)[C@@H]1O

Structure (SMILES): COC(=O)Cc1ccc(O[C@H]2O[C@H](CO)[C@@H](O)[C@H](O)[C@@H]2O)cc1
Activity (Escherichia coli [2]): 30 µM

Structure (SMILES): CNC(=O)c1cccc(-c2ccc(O[C@H]3O[C@H](CO)[C@@H](O)[C@H](O)[C@@H]3O)cc2)c1
EC50 [1]: 0.075 µM
Activity (Escherichia coli [2]): 1 µM

Structure (SMILES): OCc1ccc(-c2ccc(O[C@H]3O[C@H](CO)[C@@H](O)[C@H](O)[C@@H]3O)cc2)cc1
Activity (Escherichia coli [2]): 6 µM

Structure (SMILES): N#Cc1ccc(O[C@H]2O[C@H](CO)[C@@H](O)[C@H](O)[C@@H]2O)cc1
Activity (Escherichia coli [2]): 30 µM

Structure (SMILES): CC(=O)Nc1cccc(-c2ccc(O[C@H]3O[C@H](CO)[C@@H](O)[C@H](O)[C@@H]3O)cc2)c1
EC50 [1]: 0.07 µM
Activity (Escherichia coli [2]): 2 µM

Structure (SMILES): COC(=O)c1cc(O[C@H]2O[C@H](CO)[C@@H](O)[C@H](O)[C@@H]2O)cc(C(=O)OC)c1
EC50 [1]: 0.091 µM
Activity (Escherichia coli [2]): 2 µM

Activity (Escherichia coli [2]): 6 µM
Structure (SMILES): OC[C@H]1O[C@H](Oc2ccc3ccccc3c2)[C@@H](O)[C@@H](O)[C@@H]1O

Structure (SMILES): Cc1ccc(O[C@H]2O[C@H](CO)[C@@H](O)[C@H](O)[C@@H]2O)cc1
Activity (Escherichia coli [2]): 8 µM

Structure (SMILES): O=C(O)c1cc(C(=O)NCCCCO[C@H]2O[C@H](CO)[C@@H](O)[C@H](O)[C@@H]2O)cc(-c2c3ccc(=O)cc-3oc3cc(O)ccc23)c1
Activity (Escherichia coli [2]): 125 µM
Kd [5]: 0.17 µM

Structure (SMILES): OC[C@H]1O[C@H](Oc2ccc(-c3cccc(O)c3)cc2)[C@@H](O)[C@@H](O)[C@@H]1O
Activity (Escherichia coli [2]): 4 µM

Structure (SMILES): CNS(=O)(=O)c1cccc(-c2ccc(O[C@H]3O[C@H](CO)[C@@H](O)[C@H](O)[C@@H]3O)cc2)c1
Activity (Escherichia coli [2]): 1 µM

Structure (SMILES): COC(=O)c1cccc(-c2ccc(O[C@H]3O[C@H](CO)[C@@H](O)[C@H](O)[C@@H]3O)cc2)c1
EC50 [1]: 0.052 µM
Activity (Escherichia coli [2]): 1 µM

Activity (Escherichia coli [2]): 4 µM
Structure (SMILES): O=c1[nH]c2ccc(O[C@H]3O[C@H](CO)[C@@H](O)[C@H](O)[C@@H]3O)cc2o1

Structure (SMILES): CC(=O)Nc1ccc(O[C@H]2O[C@H](CO)[C@@H](O)[C@H](O)[C@@H]2O)cc1
EC50 [1]: 0.122 µM
Activity (Escherichia coli [2]): 8 µM

Structure (SMILES): CNS(=O)(=O)c1ccccc1-c1ccc(O[C@H]2O[C@H](CO)[C@@H](O)[C@H](O)[C@@H]2O)cc1
Activity (Escherichia coli [2]): 4 µM

Structure (SMILES): COC(=O)c1cccc(O[C@H]2O[C@H](CO)[C@@H](O)[C@H](O)[C@@H]2O)c1
EC50 [1]: 0.084 µM
Activity (Escherichia coli [2]): 6 µM

Structure (SMILES): COC(=O)c1ccc(O[C@H]2O[C@H](CO)[C@@H](O)[C@H](O)[C@@H]2O)cc1
EC50 [1]: 0.064 µM
Activity (Escherichia coli [2]): 8 µM

Structure (SMILES): CS(=O)(=O)Nc1ccccc1-c1ccc(O[C@H]2O[C@H](CO)[C@@H](O)[C@H](O)[C@@H]2O)cc1
Activity (Escherichia coli [2]): 12 µM

Activity (Escherichia coli [2]): 2 µM
Structure (SMILES): COC(=O)c1cc2ccc(O[C@H]3O[C@H](CO)[C@@H](O)[C@H](O)[C@@H]3O)cc2s1

Activity (Escherichia coli [2]): 2 µM
Structure (SMILES): COC(=O)c1cc2cc(O[C@H]3O[C@H](CO)[C@@H](O)[C@H](O)[C@@H]3O)ccc2s1

Structure (SMILES): N#Cc1ccccc1O[C@H]1O[C@H](CO)[C@@H](O)[C@H](O)[C@@H]1O
Activity (Escherichia coli [2]): 6 µM

Structure (SMILES): NC(=O)c1ccccc1-c1ccc(O[C@H]2O[C@H](CO)[C@@H](O)[C@H](O)[C@@H]2O)cc1
Activity (Escherichia coli [2]): 6 µM

Structure (SMILES): O=C(NCCOCCNC(=O)c1cccc(-c2ccc(O[C@H]3O[C@H](CO)[C@@H](O)[C@H](O)[C@@H]3O)cc2)c1)c1cccc(-c2ccc(O[C@H]3O[C@H](CO)[C@@H](O)[C@H](O)[C@@H]3O)cc2)c1
Activity (Escherichia coli [2]): 0.75 µM

Structure (SMILES): CC(=O)Oc1cccc(O[C@H]2O[C@H](CO)[C@@H](O)[C@H](O)[C@@H]2O)c1
Activity (Escherichia coli [2]): 16 µM

Structure (SMILES): O=[N+]([O-])c1ccc(-c2ccc(O[C@H]3O[C@H](CO)[C@@H](O)[C@H](O)[C@@H]3O)cc2)cc1
Activity (Escherichia coli [2]): 2 µM

Structure (SMILES): COc1ccc(O[C@H]2O[C@H](CO)[C@@H](O)[C@H](O)[C@@H]2O)cc1
Activity (Escherichia coli [2]): 8 µM

Structure (SMILES): OC[C@H]1O[C@H](OCc2ccccc2)[C@@H](O)[C@@H](O)[C@@H]1O
EC50 [1]: 0.187 µM

Structure (SMILES): CC(=O)Nc1cccc(O[C@H]2O[C@H](CO)[C@@H](O)[C@H](O)[C@@H]2O)c1
EC50 [1]: 0.16 µM
Activity (Escherichia coli [2]): 12 µM

Structure (SMILES): CC(=O)Nc1ccccc1O[C@H]1O[C@H](CO)[C@@H](O)[C@H](O)[C@@H]1O
Activity (Escherichia coli [2]): 125 µM

Structure (SMILES): O=C(NCCOCCOCCNC(=O)c1cccc(-c2ccc(O[C@H]3O[C@H](CO)[C@@H](O)[C@H](O)[C@@H]3O)cc2)c1)c1cccc(-c2ccc(O[C@H]3O[C@H](CO)[C@@H](O)[C@H](O)[C@@H]3O)cc2)c1
Ratio (Escherichia coli [6]): 8

Activity (Escherichia coli [2]): 2 µM
Structure (SMILES): OC[C@H]1O[C@H](Oc2ccc(-c3cccnc3)cc2)[C@@H](O)[C@@H](O)[C@@H]1O

Structure (SMILES): O=C(O)c1cccc(O[C@H]2O[C@H](CO)[C@@H](O)[C@H](O)[C@@H]2O)c1
Activity (Escherichia coli [2]): 60 µM

Structure (SMILES): O=[N+]([O-])c1cccc(O[C@H]2O[C@H](CO)[C@@H](O)[C@H](O)[C@@H]2O)c1
Activity (Escherichia coli [2]): 16 µM

Structure (SMILES): OCc1cccc(-c2ccc(O[C@H]3O[C@H](CO)[C@@H](O)[C@H](O)[C@@H]3O)cc2)c1
Activity (Escherichia coli [2]): 3 µM

Structure (SMILES): OC[C@H]1O[C@H](Oc2ccc(Cl)cc2)[C@@H](O)[C@@H](O)[C@@H]1O
Activity (Escherichia coli [2]): 32 µM

Structure (SMILES): N#Cc1ccc(-c2ccc(O[C@H]3O[C@H](CO)[C@@H](O)[C@H](O)[C@@H]3O)cc2)cc1
Activity (Escherichia coli [2]): 8 µM

Structure (SMILES): COc1cccc(-c2ccc(O[C@H]3O[C@H](CO)[C@@H](O)[C@H](O)[C@@H]3O)cc2)c1
Activity (Escherichia coli [2]): 1.5 µM

Structure (SMILES): OC[C@H]1O[C@H](Oc2cccc(Cl)c2)[C@@H](O)[C@@H](O)[C@@H]1O
Activity (Escherichia coli [2]): 8 µM

Structure (SMILES): OCc1ccccc1-c1ccc(O[C@H]2O[C@H](CO)[C@@H](O)[C@H](O)[C@@H]2O)cc1
Activity (Escherichia coli [2]): 16 µM

Structure (SMILES): NC(=O)c1cccc(-c2ccc(O[C@H]3O[C@H](CO)[C@@H](O)[C@H](O)[C@@H]3O)cc2)c1
EC50 [1]: 0.078 µM
Activity (Escherichia coli [2]): 2 µM

Structure (SMILES): NC(=O)c1ccc(O[C@H]2O[C@H](CO)[C@@H](O)[C@H](O)[C@@H]2O)cc1
Activity (Escherichia coli [2]): 15 µM

Structure (SMILES): OC[C@H]1O[C@H](Oc2ccccc2)[C@@H](O)[C@@H](O)[C@@H]1O
EC50 [1]: 0.114 µM
Activity (Escherichia coli [2]): 30 µM

Structure (SMILES): O=C(O)c1cc(C(=O)O)cc(-c2ccc(O[C@H]3O[C@H](CO)[C@@H](O)[C@H](O)[C@@H]3O)cc2)c1
Activity (Escherichia coli [2]): 2 µM

Structure (SMILES): NC(=O)c1cccc(O[C@H]2O[C@H](CO)[C@@H](O)[C@H](O)[C@@H]2O)c1
Activity (Escherichia coli [2]): 16 µM

Structure (SMILES): N#Cc1cccc(O[C@H]2O[C@H](CO)[C@@H](O)[C@H](O)[C@@H]2O)c1
EC50 [1]: 0.162 µM
Activity (Escherichia coli [2]): 23 µM

Structure (SMILES): O=[N+]([O-])c1ccc(O[C@H]2O[C@H](CO)[C@@H](O)[C@H](O)[C@@H]2O)cc1
Activity (Escherichia coli [2]): 31 µM

Structure (SMILES): CCCCCCCO[C@H]1O[C@H](CO)[C@@H](O)[C@H](O)[C@@H]1O
EC50 [1]: 0.089 µM
Activity (Escherichia coli [2]): 15 µM
Kd [4]: 0.005 µM

Activity (Escherichia coli [2]): 6 µM
Structure (SMILES): COC(=O)c1ccc(-c2cccc(O[C@H]3O[C@H](CO)[C@@H](O)[C@H](O)[C@@H]3O)c2)cc1
